# Source: ChEMBL document CHEMBL4177600, “Identification of novel PI3K inhibitors through a scaffold hopping strategy” (Bioorg Med Chem Lett, 2017)
# Key:
# [1] = Cmax in BALB-C mouse at 10 mg/kg, po by LC-MS/MS analysis; type: ADME, organism-based; parameters: dose 10 mg/kg, route oral; settings: in vivo
# Outline: (§1)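 BALB-C mice dosed IV (10% NMP/50% PEG300/40% saline) or PO (10% NMP/90% PEG300). Plasma sampled at 6 (IV) or 8 (PO) time points; compound measured by LC/MS/MS. Parameters from bicompartmental model fit; each value is the mean of 3 independent samples.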
# [2] = target: T1, CYP1A2 (Homo sapiens, UniProt P05177); test: Inhibition of CYP1A2 (unknown origin) at 10 uM relative to control; type: ADME
# T1 sequence (P05177 whole entry): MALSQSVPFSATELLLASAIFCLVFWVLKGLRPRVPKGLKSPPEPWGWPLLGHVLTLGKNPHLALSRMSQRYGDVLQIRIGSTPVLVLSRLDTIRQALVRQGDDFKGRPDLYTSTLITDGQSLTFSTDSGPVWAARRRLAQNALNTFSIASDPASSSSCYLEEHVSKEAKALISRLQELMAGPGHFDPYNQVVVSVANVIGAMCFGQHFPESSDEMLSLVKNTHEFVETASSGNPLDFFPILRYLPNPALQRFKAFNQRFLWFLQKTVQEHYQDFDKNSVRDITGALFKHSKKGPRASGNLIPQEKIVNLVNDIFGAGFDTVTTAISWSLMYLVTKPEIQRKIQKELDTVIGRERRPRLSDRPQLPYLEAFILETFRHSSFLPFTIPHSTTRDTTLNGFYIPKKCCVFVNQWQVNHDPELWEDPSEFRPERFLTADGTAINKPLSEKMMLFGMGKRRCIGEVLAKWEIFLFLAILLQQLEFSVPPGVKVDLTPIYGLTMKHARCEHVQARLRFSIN
# Outline: (§2)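 CYP1A2, 2C9, 2C19, 2D6 and 3A4 inhibition measured at 10 µM test compound in duplicate; percent inhibition reported.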
# [3] = target: CYP3A4 (Homo sapiens, UniProt P08684); test: Inhibition of CYP3A4 (unknown origin) at 10 uM relative to control; type: ADME; outline: as §2
# [4] = Kinetic solubility of the compound in phosphate buffered saline at pH 7.4 at 1 to 2 mg measured after 24 hrs by HPLC analysis; type: physicochemical; settings: read-out: Kinetic_solubility
# Outline: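 Solid compound (1–2 mg) in 1 mL PBS, pH 7.4, inverted in test tubes for 24 h. Samples centrifuged, supernatant analysed by HPLC with diode-array detection, with peak area compared to a standard of known concentration. LC-MS/MS used when UV signal was too low or the chromophore poor. Reported in µM.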
# [5] = Oral bioavailability in BALB-C mouse at 10 mg/kg by LC-MS/MS analysis; type: ADME, organism-based; settings: in vivo
# Outline: (§3)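 BALB-C mice dosed IV in 10% NMP/50% PEG300/40% saline or PO in 10% NMP/90% PEG300. Plasma sampled at 6 (IV) or 8 (PO) time points and quantified by LC/MS/MS. Parameters come from a bicompartmental model fit; values are means of 3 independent samples. Plasma levels were compared with AKT-P EC50 from U2OS cells converted to ng/ml.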
# [6] = target: CYP2C19 (Homo sapiens, UniProt P33261); test: Inhibition of CYP2C19 (unknown origin) at 10 uM relative to control; type: ADME; outline: as §2
# [7] = Tmax in BALB-C mouse at 10 mg/kg, po by LC-MS/MS analysis; type: ADME, organism-based; settings: in vivo; outline: as §3
# [8] = Stability in human liver microsomes assessed as parent compound remaining at 0.5 uM after 30 mins by LC-MS/MS analysis; type: ADME, microsome; settings: read-out: Stability
# Outline: (§4)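 Single time-point stability assay: 0.5 µM compound, 0.5 mg/ml human or mouse liver microsomes in 0.1 M potassium phosphate pH 7.4, with NADPH-regenerating system, 30 min at 37 °C with shaking. Reaction quenched with acetonitrile/0.1% formic acid and centrifuged; supernatant analysed by LC-MS/MS. Reported as percent remaining; duplicates.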
# [9] = Permeability of the compound at 300 uL after 5 hrs by PAMPA; type: ADME; settings: read-out: permeability
# Outline: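 Pre-coated PAMPA plates with a tri-layer phospholipid membrane. Donor held compound in PBS at the highest concentration soluble in PBS; acceptor was PBS. Incubated 5 h at room temperature, with propranolol and sorafenib (10 µM) as high and low permeability controls. Donor and acceptor concentrations measured by LC-MS/MS; Pe (10^-6 cm/s) calculated from acceptor/equilibrium concentrations, 0.3 cm² area and well volumes.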
# [10] = target: CYP2C9 (Homo sapiens, UniProt P11712); test: Inhibition of CYP2C9 (unknown origin) at 10 uM relative to control; type: ADME; outline: as §2
# [11] = Inhibition of PI3K in serum-stimulated human U2OS cells assessed as decrease in AKT1 phosphorylation at S473 by C-ELISA; type: cell-based
# Outline: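 U2OS osteosarcoma cells grown in 0.1% FBS, then serum-stimulated; endogenous phospho-Akt1 (Ser473) quantified by cell ELISA with chemiluminescent substrate. EC50 from sigmoid dose-response fit; two independent experiments in duplicate.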
# [12] = target: PI3-kinase p110-alpha/p85-alpha (Homo sapiens, UniProt P42336); test: Inhibition of full-length human P110alpha (1 to 1068 residues)/N-terminal GST-fused p85alpha (1 to 724 residues) expressed in baculovirus expression system by ADP Hunter assay; settings: read-out: Ki(app)
# [13] = Stability in mouse liver microsomes assessed as parent compound remaining at 0.5 uM after 30 mins by LC-MS/MS analysis; type: ADME, microsome; settings: read-out: Stability; outline: as §4
# [14] = target: CYP2D6 (Homo sapiens, UniProt P10635); test: Inhibition of CYP2D6 (unknown origin) at 10 uM relative to control; type: ADME; outline: as §2
# [15] = AUC (infinity) in BALB-C mouse at 10 mg/kg, po by LC-MS/MS analysis; type: ADME, organism-based; parameters: dose 10 mg/kg, time infinity, route oral; settings: in vivo; outline: as §1
# [16] = target: PI3-kinase p110-delta/p85-alpha (Homo sapiens, UniProt O00329); test: Inhibition of recombinant human full-length N-terminal His6-tagged p110delta/human full-length p85alpha expressed in baculovirus infected Sf21 insect cells using PIP2 as substrate by HTRF assay; settings: read-out: Ki(app)
# [17] = Volume of distribution in BALB-C mouse at 5 mg/kg, iv by LC-MS/MS analysis; type: ADME, organism-based; settings: in vivo; outline: as §3
# [18] = test system: U2OS; test: Inhibition of AKT phosphorylation in human U2OS cells
# [19] = AUC (infinity) in BALB-C mouse at 5 mg/kg, iv by LC-MS/MS analysis; type: ADME, organism-based; parameters: dose 5 mg/kg, time infinity, route intravenous; settings: in vivo; outline: as §1
# [20] = Half-life in BALB-C mouse at 5 mg/kg, iv by LC-MS/MS analysis; type: ADME, organism-based; settings: in vivo; outline: as §1
# [21] = target: Voltage-gated inwardly rectifying potassium channel KCNH2 (Homo sapiens, UniProt Q12809); test: Inhibition of human ERG by Tracer Red dye based fluorescence polarization assay
# Outline: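 hERG binding measured with Predictor hERG kit per kit instructions, read by fluorescence polarization.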
# [22] = test system: Mus musculus; test: Clearance in BALB-C mouse at 5 mg/kg, iv by LC-MS/MS analysis relative to hepatic blood flow; type: ADME, organism-based; settings: in vivo
# [23] = Clearance in BALB-C mouse at 5 mg/kg, iv by LC-MS/MS analysis; type: ADME, organism-based; settings: in vivo
# Outline: (§5)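 Mice (BALB-C) given IV dose in 10% NMP/50% PEG300/40% saline; plasma sampled at 6 times, levels by LC/MS/MS.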
# [24] = target: Serine/threonine-protein kinase mTOR (Homo sapiens, UniProt P42345); test: Inhibition of recombinant human GST-tagged mTOR catalytic domain (1360 to 2549 residues) expressed in baculovirus expression system by AlexaFluor647-labeled kinase tracer 314 based LanthaScreen assay
# [25] = target: PI3K p110 beta/p85 alpha (Homo sapiens, UniProt P42338); test: Inhibition of p110beta/85alpha (unknown origin) using PIP2 as substrate by HTRF assay; type: protein-complex assay; settings: read-out: Ki(app)
# [26] = Half-life in BALB-C mouse at 10 mg/kg, po by LC-MS/MS analysis; type: ADME, organism-based; settings: in vivo; outline: as §1
# [27] = target: Phosphatidylinositol 4,5-bisphosphate 3-kinase catalytic subunit gamma isoform (Homo sapiens, UniProt P48736); test: Inhibition of recombinant full-length human N-terminal His6-tagged p110gamma expressed in baculovirus infected Sf21 insect cells using PIP2 as substrate by HTRF assay; settings: read-out: Ki(app)
# [28] = test system: Mus musculus; test: Time at which plasma concentration stays above cellular EC50 for inhibition of AKT phosphorylation in BALB-C mouse at 10 mg/kg, po measured up to 24 hrs by LC-MS/MS analysis; type: organism-based; settings: in vivo; outline: as §3
# [29] = Half-life in BALB-C mouse at 8 mg/kg, po by LC-MS/MS analysis; type: ADME, organism-based; settings: in vivo; outline: as §1
# [30] = Cmax in BALB-C mouse at 8 mg/kg, po by LC-MS/MS analysis; type: ADME, organism-based; parameters: dose 8 mg/kg, route oral; settings: in vivo; outline: as §1
# [31] = AUC (infinity) in BALB-C mouse at 8 mg/kg, iv by LC-MS/MS analysis; type: ADME, organism-based; parameters: dose 8 mg/kg, time infinity, route intravenous; settings: in vivo; outline: as §1
# [32] = Tmax in BALB-C mouse at 8 mg/kg, po by LC-MS/MS analysis; type: ADME, organism-based; settings: in vivo; outline: as §3
# [33] = test system: Mus musculus; test: Clearance in BALB-C mouse at 8 mg/kg, iv by LC-MS/MS analysis relative to hepatic blood flow; type: ADME, organism-based; settings: in vivo
# [34] = Half-life in BALB-C mouse at 8 mg/kg, iv by LC-MS/MS analysis; type: ADME, organism-based; settings: in vivo; outline: as §1
# [35] = Oral bioavailability in BALB-C mouse at 8 mg/kg by LC-MS/MS analysis; type: ADME, organism-based; settings: in vivo; outline: as §3
# [36] = Clearance in BALB-C mouse at 8 mg/kg, iv by LC-MS/MS analysis; type: ADME, organism-based; settings: in vivo; outline: as §5
# [37] = Volume of distribution in BALB-C mouse at 8 mg/kg, iv by LC-MS/MS analysis; type: ADME, organism-based; settings: in vivo; outline: as §3
# [38] = AUC (infinity) in BALB-C mouse at 8 mg/kg, po by LC-MS/MS analysis; type: ADME, organism-based; parameters: dose 8 mg/kg, route oral, time infinity; settings: in vivo; outline: as §1
# Chain of CYP2C9 (P11712 whole entry): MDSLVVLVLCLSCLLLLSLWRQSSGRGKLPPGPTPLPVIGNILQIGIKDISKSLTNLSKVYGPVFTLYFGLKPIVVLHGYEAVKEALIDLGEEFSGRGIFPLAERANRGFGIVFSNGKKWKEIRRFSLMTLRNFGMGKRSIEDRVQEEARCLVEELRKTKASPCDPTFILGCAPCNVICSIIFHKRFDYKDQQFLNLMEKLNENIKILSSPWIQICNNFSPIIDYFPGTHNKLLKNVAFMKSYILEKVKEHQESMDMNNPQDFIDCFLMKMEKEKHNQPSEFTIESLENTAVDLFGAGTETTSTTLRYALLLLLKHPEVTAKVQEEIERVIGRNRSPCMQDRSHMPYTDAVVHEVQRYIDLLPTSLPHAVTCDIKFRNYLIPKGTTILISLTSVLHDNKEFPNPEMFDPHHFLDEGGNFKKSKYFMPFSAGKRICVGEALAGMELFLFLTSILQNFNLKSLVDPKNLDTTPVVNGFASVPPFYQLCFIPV
# Chain of CYP2D6 (P10635 whole entry): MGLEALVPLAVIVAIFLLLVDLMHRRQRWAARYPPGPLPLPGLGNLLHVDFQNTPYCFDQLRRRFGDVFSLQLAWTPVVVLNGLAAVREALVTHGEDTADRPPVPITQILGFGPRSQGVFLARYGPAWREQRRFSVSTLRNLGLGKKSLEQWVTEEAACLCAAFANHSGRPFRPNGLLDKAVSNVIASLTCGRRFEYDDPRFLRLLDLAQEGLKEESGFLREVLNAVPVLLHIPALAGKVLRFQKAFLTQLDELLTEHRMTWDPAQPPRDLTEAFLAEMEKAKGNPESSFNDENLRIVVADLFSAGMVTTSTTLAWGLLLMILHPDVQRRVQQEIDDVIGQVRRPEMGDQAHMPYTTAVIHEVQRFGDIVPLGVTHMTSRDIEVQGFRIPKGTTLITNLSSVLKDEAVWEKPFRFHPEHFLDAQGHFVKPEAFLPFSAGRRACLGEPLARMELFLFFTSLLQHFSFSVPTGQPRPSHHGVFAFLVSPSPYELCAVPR
# Chain of CYP2C19 (P33261 whole entry): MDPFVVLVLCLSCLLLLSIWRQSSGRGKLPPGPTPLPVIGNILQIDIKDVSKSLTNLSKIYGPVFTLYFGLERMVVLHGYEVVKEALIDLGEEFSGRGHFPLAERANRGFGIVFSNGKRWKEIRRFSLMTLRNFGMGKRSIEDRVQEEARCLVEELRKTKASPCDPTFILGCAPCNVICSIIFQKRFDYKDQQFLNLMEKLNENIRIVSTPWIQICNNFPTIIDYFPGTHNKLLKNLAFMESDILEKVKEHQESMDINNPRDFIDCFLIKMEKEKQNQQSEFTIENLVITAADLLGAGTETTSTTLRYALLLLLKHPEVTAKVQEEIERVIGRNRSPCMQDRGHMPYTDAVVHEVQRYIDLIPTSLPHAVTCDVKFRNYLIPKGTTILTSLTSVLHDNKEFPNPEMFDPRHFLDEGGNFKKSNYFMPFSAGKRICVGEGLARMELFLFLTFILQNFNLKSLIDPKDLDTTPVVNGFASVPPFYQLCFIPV
# Chain of CYP3A4 (P08684 whole entry): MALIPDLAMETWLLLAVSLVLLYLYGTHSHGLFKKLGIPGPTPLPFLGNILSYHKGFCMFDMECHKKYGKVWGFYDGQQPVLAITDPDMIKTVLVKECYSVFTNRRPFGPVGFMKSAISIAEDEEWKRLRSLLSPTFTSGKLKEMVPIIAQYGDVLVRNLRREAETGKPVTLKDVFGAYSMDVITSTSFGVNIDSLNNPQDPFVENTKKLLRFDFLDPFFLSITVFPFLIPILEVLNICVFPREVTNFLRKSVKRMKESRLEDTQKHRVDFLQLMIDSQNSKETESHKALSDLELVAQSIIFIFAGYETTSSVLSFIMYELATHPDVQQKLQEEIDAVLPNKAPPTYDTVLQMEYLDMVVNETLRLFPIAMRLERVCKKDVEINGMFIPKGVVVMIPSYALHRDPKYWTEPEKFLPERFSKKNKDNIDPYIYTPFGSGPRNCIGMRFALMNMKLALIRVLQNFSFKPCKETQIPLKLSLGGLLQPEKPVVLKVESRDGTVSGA
# Chain of Voltage-gated inwardly rectifying potassium channel KCNH2 (Q12809 whole entry): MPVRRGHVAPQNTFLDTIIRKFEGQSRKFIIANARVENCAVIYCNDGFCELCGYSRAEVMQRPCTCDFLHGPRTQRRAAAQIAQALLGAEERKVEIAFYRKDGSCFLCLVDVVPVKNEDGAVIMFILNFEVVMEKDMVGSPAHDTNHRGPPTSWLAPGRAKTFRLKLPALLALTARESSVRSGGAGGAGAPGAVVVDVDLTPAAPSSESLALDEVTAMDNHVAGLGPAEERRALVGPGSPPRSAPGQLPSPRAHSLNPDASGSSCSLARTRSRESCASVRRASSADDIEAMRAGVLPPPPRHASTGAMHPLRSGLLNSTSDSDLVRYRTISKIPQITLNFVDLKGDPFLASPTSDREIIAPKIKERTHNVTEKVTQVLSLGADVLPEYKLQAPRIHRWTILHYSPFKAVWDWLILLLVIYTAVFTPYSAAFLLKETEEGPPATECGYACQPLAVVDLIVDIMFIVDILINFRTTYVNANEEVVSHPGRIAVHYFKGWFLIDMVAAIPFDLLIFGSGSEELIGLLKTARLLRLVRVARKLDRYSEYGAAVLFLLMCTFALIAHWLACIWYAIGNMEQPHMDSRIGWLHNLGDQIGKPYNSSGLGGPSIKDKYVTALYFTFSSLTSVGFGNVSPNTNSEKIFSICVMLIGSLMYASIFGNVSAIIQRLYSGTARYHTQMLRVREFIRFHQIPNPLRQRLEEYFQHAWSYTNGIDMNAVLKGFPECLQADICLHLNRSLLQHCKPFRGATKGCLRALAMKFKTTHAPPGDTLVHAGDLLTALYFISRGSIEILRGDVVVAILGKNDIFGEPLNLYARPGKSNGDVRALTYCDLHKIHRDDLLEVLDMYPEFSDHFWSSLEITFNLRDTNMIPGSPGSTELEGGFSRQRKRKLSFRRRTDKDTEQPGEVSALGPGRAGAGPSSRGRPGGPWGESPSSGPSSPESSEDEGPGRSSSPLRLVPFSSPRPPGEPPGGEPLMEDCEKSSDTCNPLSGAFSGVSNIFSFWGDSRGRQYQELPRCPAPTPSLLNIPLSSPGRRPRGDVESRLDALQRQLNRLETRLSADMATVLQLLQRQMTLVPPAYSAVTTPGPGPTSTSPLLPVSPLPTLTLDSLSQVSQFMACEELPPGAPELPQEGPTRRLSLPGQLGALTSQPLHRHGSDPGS
# Chain of PI3-kinase p110-delta/p85-alpha (P27986 whole entry): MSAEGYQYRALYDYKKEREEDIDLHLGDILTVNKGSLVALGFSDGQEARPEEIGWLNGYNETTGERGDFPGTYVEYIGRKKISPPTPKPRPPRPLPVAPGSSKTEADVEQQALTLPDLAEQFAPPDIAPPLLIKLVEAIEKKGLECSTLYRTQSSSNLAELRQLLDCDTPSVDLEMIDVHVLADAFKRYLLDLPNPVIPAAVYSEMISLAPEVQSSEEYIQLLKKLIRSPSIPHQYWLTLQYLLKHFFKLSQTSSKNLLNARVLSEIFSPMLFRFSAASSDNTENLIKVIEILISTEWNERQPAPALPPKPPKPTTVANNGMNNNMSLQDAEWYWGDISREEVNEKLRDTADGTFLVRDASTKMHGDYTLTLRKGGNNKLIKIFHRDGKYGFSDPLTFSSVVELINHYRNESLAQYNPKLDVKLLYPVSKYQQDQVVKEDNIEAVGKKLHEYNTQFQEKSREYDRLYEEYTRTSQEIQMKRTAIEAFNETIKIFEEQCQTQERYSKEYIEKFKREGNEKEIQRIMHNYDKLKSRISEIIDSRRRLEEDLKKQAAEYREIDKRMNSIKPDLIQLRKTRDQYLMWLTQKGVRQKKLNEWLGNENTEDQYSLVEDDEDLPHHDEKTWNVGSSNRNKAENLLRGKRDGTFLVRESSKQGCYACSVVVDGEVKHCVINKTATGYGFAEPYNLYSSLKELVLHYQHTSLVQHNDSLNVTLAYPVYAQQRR
# Chain of PI3-kinase p110-delta/p85-alpha (O00329 whole entry): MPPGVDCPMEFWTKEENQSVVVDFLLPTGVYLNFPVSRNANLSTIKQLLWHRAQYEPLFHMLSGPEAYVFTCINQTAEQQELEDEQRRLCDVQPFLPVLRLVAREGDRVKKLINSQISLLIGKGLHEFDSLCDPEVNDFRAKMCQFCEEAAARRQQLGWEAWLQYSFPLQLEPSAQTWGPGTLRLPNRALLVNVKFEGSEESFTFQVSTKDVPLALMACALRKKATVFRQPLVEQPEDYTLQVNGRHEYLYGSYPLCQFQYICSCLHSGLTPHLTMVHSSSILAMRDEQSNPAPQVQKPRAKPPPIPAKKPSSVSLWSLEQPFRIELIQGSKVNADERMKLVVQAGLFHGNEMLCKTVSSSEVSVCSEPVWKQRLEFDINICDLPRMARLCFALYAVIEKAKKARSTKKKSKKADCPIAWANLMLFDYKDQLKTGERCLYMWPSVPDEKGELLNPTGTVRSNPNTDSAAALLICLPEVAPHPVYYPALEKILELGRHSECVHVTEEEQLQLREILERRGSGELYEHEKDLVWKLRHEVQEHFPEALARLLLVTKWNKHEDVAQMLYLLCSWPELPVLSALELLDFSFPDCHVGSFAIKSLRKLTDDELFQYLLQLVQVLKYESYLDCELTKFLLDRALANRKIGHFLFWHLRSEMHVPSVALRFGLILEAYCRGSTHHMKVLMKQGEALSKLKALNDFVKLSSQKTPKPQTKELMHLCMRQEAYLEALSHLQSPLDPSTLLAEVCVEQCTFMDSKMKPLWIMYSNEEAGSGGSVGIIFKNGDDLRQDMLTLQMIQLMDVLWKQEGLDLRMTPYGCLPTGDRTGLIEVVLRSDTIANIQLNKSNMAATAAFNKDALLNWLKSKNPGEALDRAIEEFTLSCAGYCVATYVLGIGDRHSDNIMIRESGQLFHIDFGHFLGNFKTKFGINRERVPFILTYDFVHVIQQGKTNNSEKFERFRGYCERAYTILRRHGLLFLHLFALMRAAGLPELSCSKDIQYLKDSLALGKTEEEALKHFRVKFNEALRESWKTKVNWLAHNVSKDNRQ
structure (smiles),measurement,setting,value
CS(=O)(=O)N1CCN(Cc2cc3c(N4CCOCC4)nc(-c4cnc(N)nc4)c(Cl)n3n2)CC1,Cmax,[1],1370 ng/mL
same,inhibition at 10 µM,[2],< 25%
same,inhibition at 10 µM,[3],< 25%
same,solubility kinetic at 24 h,[4],100 µM
same,bioavailability,[5],43.1%
same,inhibition at 10 µM,[6],< 25%
same,Tmax,[7],0.5 h
same,"remaining at 0.5 h, 0.5 µM",[8],100%
same,Papp at 5 h,[9],1.51 ×10⁻⁶ cm/s
same,inhibition at 10 µM,[10],< 25%
same,EC50,[11],34.5 nM
same,Ki,[12],2.1 nM
same,"remaining at 0.5 h, 0.5 µM",[13],100%
same,inhibition at 10 µM,[14],< 25%
same,AUC(0-inf),[15],6980 ng·h/mL
same,Ki,[16],8.4 nM
same,Vd,[17],1.24 L/kg
same,EC50,[18],0.01753 µg/mL
same,AUC(0-inf),[19],8100 ng·h/mL
same,half-life,[20],0.61 h
same,IC50,[21],> 30000 nM
same,CL,[22],< 50%
same,clearance,[23],12.5 mL/min/kg
same,IC50,[24],5410 nM
same,Ki,[25],71.9 nM
same,half-life,[26],3.22 h
same,Ki,[27],16.7 nM
same,Time,[28],> 12 h
CS(=O)(=O)N1CCN(Cc2cn3cc(-c4cnc(N)nc4)nc(N4CCOCC4)c3n2)CC1,half-life,[29],8.38 h
same,Cmax,[30],1130 ng/mL
same,inhibition at 10 µM,[2],< 25%
same,inhibition at 10 µM,[3],< 25%
same,solubility kinetic at 24 h,[4],50 µM
same,inhibition at 10 µM,[6],< 25%
same,"remaining at 0.5 h, 0.5 µM",[8],100%
same,Papp at 5 h,[9],0.26 ×10⁻⁶ cm/s
same,inhibition at 10 µM,[10],< 25%
same,AUC(0-inf),[31],14200 ng·h/mL
same,Tmax,[32],1 h
same,"remaining at 0.5 h, 0.5 µM",[13],100%
same,inhibition at 10 µM,[14],< 25%
same,CL,[33],< 50%
same,half-life,[34],1.36 h
same,bioavailability,[35],88.6%
same,clearance,[36],9.33 mL/min/kg
same,Vd,[37],0.8 L/kg
same,IC50,[24],4880 nM
same,AUC(0-inf),[38],12600 ng·h/mL
